Legend:
[1] = tested on: Human immunodeficiency virus 1; experiment: Antiviral activity against HIV1; assay type: functional, organism-based
In short: (§1)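 MT-4 cells (2 ×10⁴ cells/well) got 5-fold serial compound dilutions together with 20–50 TCID of HIV IIIb. The virus was wild type, or an M46I/V82F/I84V mutant isolated after 20 passages of IIIb in MT4 cells under increasing ritonavir. Cell viability was read with XTT after five days. EC₅₀ came from dose–response curves of percent cytoprotection.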

Protease [2] = target: T1, Protease (Human immunodeficiency virus 1, UniProt Q9YQ12); experiment: Inhibition of HIV1 protease
In short: (§2)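 HIV-1 protease was cloned and expressed heterologously in E. coli. K_i values were determined in a fluorometric assay.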

[3] = tested on: Human immunodeficiency virus 1; experiment: Antiviral activity against HIV1 3B bearing wild type protease infected in human MT4 cells assessed as inhibition of virus-induced cytopathic effect after 5 days by XTT assay; assay type: functional, organism-based; conditions: Human immunodeficiency virus 1, 3B, MT4, 120 h; in short: as §1
[4] = tested on: Human immunodeficiency virus 1; experiment: Ratio of EC50 for HIV1 3B bearing protease with M46I, V82F and I84V mutation to EC50 for HIV1 3B bearing wild type protease; assay type: functional
In short: (§3)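 HIV IIIb resistant variant (M46I, V82F, I84V) obtained after 20 passages in MT4 cells under rising ritonavir. MT4 cells (2×10⁴/well) received 5-fold serial compound dilutions together with 20–50 TCID of wild-type or mutant IIIb. After 5 days, cytopathic effect was read as viability by XTT. EC50 was taken from dose-response curves of percent cytoprotection.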

Protease [5] = target: T1, Protease; experiment: Inhibition of HIV1 recombinant protease by fluorometric assay; in short: as §2
[6] = tested on: Human immunodeficiency virus 1; experiment: Antiviral activity against HIV1 3B bearing protease with M46I, V82F and I84V mutation infected in human MT4 cells assessed as inhibition of virus-induced cytopathic effect after 5 days by XTT assay; assay type: functional, organism-based; conditions: Human immunodeficiency virus 1, 3B, MT4, 120 h; in short: as §3
[7] = Apparent permeability across human Caco-2 cell membrane; assay type: ADME, cell-based

T1 sequence (Q9YQ12 whole entry): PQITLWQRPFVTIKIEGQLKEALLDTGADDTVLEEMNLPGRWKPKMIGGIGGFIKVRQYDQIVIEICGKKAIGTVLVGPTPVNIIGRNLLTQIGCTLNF

Question: Which results are given for `O=C(N[C@H]1c2ccccc2C[C@H]1O)[C@H](OCc1ccccc1)[C@H](O)[C@@H](O)[C@@H](OCc1ccccc1)C(=O)N[C@H]1c2ccccc2C[C@H]1O`?
Answer: EC50 [1]: 100 nM; Ki (Protease [2]): 0.6 nM

Question: Which EC50 [3] does the source give for `COCCNC(=O)[C@@H](NC(=O)[C@H](OCc1ccccc1)[C@H](O)[C@@H](O)[C@@H](OCc1ccccc1)C(=O)N[C@H]1c2ccccc2C[C@H]1O)C(C)C` here?
Answer: The EC50 was 250 nM.

Question: What about the Ratio EC50 [4] of the same molecule?
Answer: Its Ratio EC50 is 5.

Question: What about the Ki (Protease [5]) of the same molecule?
Answer: Its Ki is 2.3 nM.

Question: And the EC50 [6]?
Answer: Its EC50 is 1200 nM.

Question: With `CC(C)[C@H](NC(=O)[C@H](OCc1ccccc1)[C@H](O)[C@@H](O)[C@@H](OCc1ccccc1)C(=O)N[C@H]1c2ccccc2C[C@H]1O)C(=O)NCC(F)(F)F` as the molecule, how does the Papp [7] read?
Answer: The Papp was 2.9 ×10⁻⁶ cm/s.

Question: And the EC50 [3]?
Answer: Its EC50 is 150 nM.

Question: What about the Ratio EC50 [4] of the same molecule?
Answer: The Ratio EC50 was 5.

Question: What about the Ki (Protease [5]) of the same molecule?
Answer: The Ki was 1.9 nM.

Question: And the EC50 [6]?
Answer: Its EC50 is 920 nM.

Question: What does the source list for `CC(C)[C@H](NC(=O)[C@H](OCc1ccccc1)[C@H](O)[C@@H](O)[C@@H](OCc1ccccc1)C(=O)N[C@H]1c2ccccc2C[C@H]1O)C(=O)NCCF`?
Answer: Papp [7]: 1.6 ×10⁻⁶ cm/s; EC50 [3]: 170 nM; Ratio EC50 [4]: 3; Ki (Protease [5]): 1 nM; EC50 [6]: 440 nM

Question: Which EC50 [3] does the source give for `CNC(=O)[C@H](CCOC)NC(=O)[C@H](OCc1ccccc1)[C@H](O)[C@@H](O)[C@@H](OCc1ccccc1)C(=O)N[C@H]1c2ccccc2C[C@H]1O` here?
Answer: Its EC50 is 1800 nM.

Question: And the Ratio EC50 [4]?
Answer: The Ratio EC50 was 3.

Question: What about the Ki (Protease [5]) of the same molecule?
Answer: Its Ki is 10 nM.

Question: What about the EC50 [6] of the same molecule?
Answer: Its EC50 is 6900 nM.

Question: For `CNC(=O)[C@@H](NC(=O)[C@H](OCc1ccccc1)[C@H](O)[C@@H](O)[C@@H](OCc1ccccc1)C(=O)N[C@H]1c2ccccc2C[C@H]1O)C(C)C`, which EC50 [1] is on record?
Answer: The EC50 was 140 nM.

Question: What about the Papp [7] of the same molecule?
Answer: Its Papp is 1.4 ×10⁻⁶ cm/s.

Question: And the Ki (Protease [2])?
Answer: Its Ki is 0.2 nM.

Question: And the EC50 [3]?
Answer: Its EC50 is 140 nM.

Question: What about the Ratio EC50 [4] of the same molecule?
Answer: The Ratio EC50 was 9.

Question: And the Ki (Protease [5])?
Answer: The Ki was 0.2 nM.

Question: And the EC50 [6]?
Answer: Its EC50 is 1200 nM.

Question: Which results are given for `CNC(=O)[C@@H](NC(=O)[C@H](OCc1ccccc1)[C@H](O)[C@@H](O)[C@@H](OCc1ccccc1)C(=O)N[C@H]1c2ccccc2C[C@H]1O)C1COC1`?
Answer: EC50 [3]: 5400 nM; Ratio EC50 [4]: > 1.6; Ki (Protease [5]): 10 nM; EC50 [6]: > 10000 nM

Question: What does the source list for `CNC(=O)[C@H](NC(=O)[C@H](OCc1ccccc1)[C@H](O)[C@@H](O)[C@@H](OCc1ccccc1)C(=O)N[C@H]1c2ccccc2C[C@H]1O)C1COC1`?
Answer: EC50 [3]: > 10000 nM; Ki (Protease [5]): 99 nM; EC50 [6]: > 10000 nM

Question: Which results are given for `CNC(=O)[C@@H](NC(=O)[C@H](OCc1ccccc1)[C@H](O)[C@@H](O)[C@@H](OCc1ccccc1)C(=O)N[C@H]1c2ccccc2C[C@H]1O)C(C)COC` (single isomer, unassigned; 4d)?
Answer: EC50 [3]: 3500 nM; Ratio EC50 [4]: > 2; Ki (Protease [5]): 18 nM; EC50 [6]: > 10000 nM

Question: What does the source list for `CNC(=O)[C@@H](NC(=O)[C@H](OCc1ccccc1)[C@H](O)[C@@H](O)[C@@H](OCc1ccccc1)C(=O)N[C@H]1c2ccccc2C[C@H]1O)C(C)COC` (single isomer, unassigned; 4e)?
Answer: EC50 [3]: 330 nM; Ratio EC50 [4]: 4; Ki (Protease [5]): 0.7 nM; EC50 [6]: 1300 nM

Reference: ChEMBL document CHEMBL1154714, “Design and synthesis of novel P2 substituents in diol-based HIV protease inhibitors” (Eur J Med Chem, 2010)
